Activity calls are given as the source filed them. No cut-off for these calls is given here.
Tests used:
[1] = Inhibition of Wnt3A/beta-catenin signaling in HEK293 cells at 5 uM after 24 hrs by firefly/renilla dual luciferase reporter gene assay relative to vehicle-treated control; assay type: cell-based; parameters: scale not given: the % may be the effect or the level left; conditions: Homo sapiens
In short: (§1)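 HEK293T cells were co-transfected with TOPglow (or FOPglow) plus pCMV Renilla. At 20 h they were reseeded at 18×10^3/well and treated for 24 h with Wnt-3A conditioned medium (from L-Wnt-3A cells) plus analogs (0.01–20 µM; DMSO ≤0.1%). Firefly/Renilla dual-luciferase ratios were expressed as % of DMSO under Wnt-3A. EC50 was taken from sigmoidal concentration–response fits; three independent experiments.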

[2] = Inhibition of Wnt3A/beta-catenin signaling in HEK293 cells at 1 uM after 24 hrs by firefly/renilla dual luciferase reporter gene assay relative to vehicle-treated control; assay type: cell-based; parameters: scale not given: the % may be the effect or the level left; conditions: Homo sapiens; in short: as §1
[3] = test system: U2OS; experiment: Antiinvasive activity in human U2OS cells at 5 uM after 24 hrs by matrigel assay; assay type: functional
In short: (§2)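 U2OS osteosarcoma cells were pretreated with analogs for 24 h, and viability was confirmed by trypan blue. Cells were then seeded at 1.5×10^5 in serum-free medium onto inserts precoated with 30 µg Matrigel (8 µm pore), with McCoy's 5A plus 15% FBS below as chemoattractant. After 48 h of invasion, cells were fixed in 70% ethanol, stained with 0.2% crystal violet, and counted in ten random fields at 200×. Values are % of DMSO control; n=3.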

[4] = Inhibition of Wnt3A/beta-catenin signaling-mediated Tcf4 transcriptional activity in human U2OS cells at 20 uM after 24 hrs by FOPglow reporter gene assay; assay type: cell-based
In short: (§3)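 U2OS cells (1.0×10^5/well, 90–95% confluent) were co-transfected with TOPglow or FOPglow (0.3 µg) plus pCMV Renilla. At 20 h they were treated for 24 h with Wnt-3A conditioned medium and analogs. Firefly luciferase was normalized to Renilla and expressed as % of DMSO-treated samples; mean ± S.E.M of three independent experiments.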

[5] = Inhibition of Wnt3A/beta-catenin signaling-mediated Tcf4 transcriptional activity in human U2OS cells at 10 uM after 24 hrs by FOPglow reporter gene assay; assay type: cell-based; in short: as §3
[6] = Inhibition of Wnt3A/beta-catenin signaling in HEK293 cells after 24 hrs by firefly/renilla dual luciferase reporter gene assay; assay type: cell-based; conditions: Homo sapiens, HEK293, 24 h; in short: as §1
[7] = Inhibition of Wnt3A/beta-catenin signaling in HEK293 cells at 20 uM after 24 hrs by firefly/renilla dual luciferase reporter gene assay relative to vehicle-treated control; assay type: cell-based; parameters: scale not given: the % may be the effect or the level left; conditions: Homo sapiens; in short: as §1
[8] = Inhibition of Wnt3A/beta-catenin signaling in HEK293 cells at 10 uM after 24 hrs by firefly/renilla dual luciferase reporter gene assay relative to vehicle-treated control; assay type: cell-based; parameters: scale not given: the % may be the effect or the level left; conditions: Homo sapiens; in short: as §1
[9] = Inhibition of Wnt3A/beta-catenin signaling-mediated Tcf4 transcriptional activity in human HEK293T cells at dual luciferase reporter gene assay EC50 after 24 hrs by FOPglow reporter gene assay; parameters: scale not given: the % may be the effect or the level left
[10] = Inhibition of Wnt3A/beta-catenin signaling in human U2OS cells assessed as reduction in nuclear beta-catenin accumulation at 5 uM after 24 hrs by Western blot analysis; assay type: cell-based
In short: (§4)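 U2OS cells were pretreated with analogs for 24 h, and cytoplasmic and nuclear fractions were prepared for β-catenin immunoblotting. α-Tubulin (cytoplasmic) and lamin A/C (nuclear) were loading references. Bands were quantified by densitometry and expressed as % of DMSO-treated cells, with at least triplicate experiments.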

[11] = test system: U2OS; experiment: Downregulation of MMP9 protein expression in human U2OS cells at 1 to 5 uM after 24 hrs by Western blot analysis; assay type: functional, cell-based
In short: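 U2OS cells were exposed to analogs or DMSO vehicle for 24 h, then total protein was collected and MMP-9 immunoblotted. Blots were repeated at least in triplicate.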

[12] = test system: U2OS; experiment: Antiinvasive activity in human U2OS cells at 1 uM after 24 hrs by matrigel assay; assay type: functional; in short: as §2
[13] = Inhibition of Wnt3A/beta-catenin signaling in human U2OS cells assessed as effect on cytoplasmic beta-catenin level at 5 uM after 24 hrs by Western blot analysis; assay type: cell-based; in short: as §4
[14] = Inhibition of Wnt3A/beta-catenin signaling-mediated Tcf4 transcriptional activity in human U2OS cells at 1 uM after 24 hrs by FOPglow reporter gene assay; assay type: cell-based; in short: as §3
[15] = Inhibition of Wnt3A/beta-catenin signaling in HEK293 cells after 24 hrs by firefly/renilla dual luciferase reporter gene assay relative to curcumin; assay type: cell-based; conditions: Homo sapiens
In short: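 EC50s came from the HEK293T TOPglow/Renilla dual-luciferase assay with Wnt-3A conditioned medium and 24 h compound exposure (0.01–20 µM), using sigmoidal fits; three independent experiments.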

[16] = test system: HEK293T (human); experiment: Cytotoxicity against human HEK293T cells at dual luciferase reporter gene assay EC50 after 24 hrs by MTS assay
[17] = Inhibition of Wnt3A/beta-catenin signaling-mediated Tcf4 transcriptional activity in human U2OS cells at 5 uM after 24 hrs by FOPglow reporter gene assay; assay type: cell-based; in short: as §3

SMILES | activity [1] | activity [2] | Activity [3] | inhibition [4] | inhibition [5] | EC50 [6] | activity [7] | activity [8] | activity [9] | inhibition [10] | activity [11] | Activity [12] | inhibition [13] | inhibition [14] | fold change (FC) [15] | Activity [16] | inhibition [17]
COc1cc(/C=C/C(=O)CC(=O)/C=C/c2ccc(O)c(OC)c2)ccc1O [CURCUMIN] | 98.2% | 99.4% | 29% | 59.4% | 27.1% | 20700 nM | 62.8% | 82.5% | 89.3% |  |  |  |  |  |  |  | 
COc1ccc(/C=C2\CCC/C(=C\c3ccc(OC)c(O)c3)C2=O)cc1O | 27.7% | 37.3% | 81.6% |  |  | 300 nM | 21.4% | 24.7% | 93.8% | Active | Active | 34.8% | inactive | 25.7% | 59.7 | 91.6% | 
O=C1/C(=C/c2ccc(O)cc2)CC/C1=C\c1ccc(O)cc1 | 28.3% | 34.3% | 72.8% |  |  | 400 nM | 8% | 19.6% | 101% | Active | Active | 34.8% | inactive | 25.7% | 50.5 | 81.4% | 
O=C(/C=C/c1ccc(O)cc1)/C=C/c1ccc(O)cc1 | 51.3% | 62.3% | 76.2% |  |  | 3200 nM | 37.8% | 52% | 100% | Active | Active | 34.8% | inactive | 25.7% | 6.5 |  | 
COc1ccc(/C=C/C(=O)/C=C/c2ccc(OC)c(O)c2)cc1O | 38.8% | 82.5% |  |  |  | 1800 nM |  | 34.4% | 105% | inactive |  |  | inactive |  | 11.2 | 86.6% | 49.4%

Reference: ChEMBL document CHEMBL3102846 (Eur J Med Chem, 2014)
